The values that follow come from PMC4203516 (Autophagy, 2014).

Each structure is given as a SMILES string.

The test system of test [1] is autophagic vacuoles in peripheral blood mononuclear cells (PBMC). Kind of test: Autophagic vacuole. The class given is in vivo, human. To be noted: 1 wk, 24 h or 4 h after first TEM infusion, data pooled.
In test [2] the test system is cutaneous melanoma metastases. Kind of test: Autophagic vacuole accumulation in serial tumor biopsies by electron microscopy. The class given is in vivo, human. To be noted: after 4 h of treatment with TEM, one melanoma patient. The gist of the method: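 Cutaneous melanoma metastases sampled serially by punch biopsy from patients on IV temsirolimus 25 mg weekly plus oral HCQ 1200 mg/d. Tumour was dissected on ice and fixed immediately in EM fixative (2% glutaraldehyde, as used for PBMC) before electron microscopy for autophagic vacuoles.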

For a further test, the system named is advanced melanoma. Conditions: temsirolimus alone, of 33 patients; cited from earlier work.

Turning to `CO[C@H]1C[C@@H]2CC[C@@H](C)[C@@](O)(O2)C(=O)C(=O)N2CCCC[C@H]2C(=O)O[C@H]([C@H](C)C[C@@H]2CC[C@@H](OC(=O)C(C)(CO)CO)[C@H](OC)C2)CC(=O)[C@H](C)/C=C(\C)[C@@H](O)[C@@H](OC)C(=O)[C@H](C)C[C@H](C)/C=C/C=C/C=C/1C` [TEM, temsirolimus], in test [1], the “AV/cell in PBMC after TEM treatment alone” value is “no significant increase in AV”. Besides, in test [2], the “AV in tumor tissue compared with baseline” value is “no accumulation of AV”. In addition, in the test with advanced melanoma, the “Patients with partial response” value is recorded as 1 and the “Patients with stable disease” value is 0.
